From ChEMBL document CHEMBL1138503, “(Z)- and (E)-2-(1,2-dihydroxyethyl)methylenecyclopropane analogues of 2'-deoxyadenosine and 2'-deoxyguanosine. Synthesis of all stereoisomers, absolute configuration, and antiviral activity” (J Med Chem, 2009)
The source made the active and inactive calls. No cut-off for these calls is given here.

Legend:
Hepatitis C virus = assay: Antiviral activity against Hepatitis C virus; format: functional, organism-based; details: Hepacivirus hominis
Hepatitis B virus = assay: Antiviral activity against Hepatitis B virus; format: functional, organism-based
[1] = Cytotoxicity against human Akata cells; format: cell-based
[2] = biological target: T1, Adenosine deaminase (Bos taurus) (UniProt P56658); assay: Activity of calf intestine adenosine deaminase assessed as deamination after 24 hrs; design: concentration or dose not given beside the values
T1 sequence (whole entry): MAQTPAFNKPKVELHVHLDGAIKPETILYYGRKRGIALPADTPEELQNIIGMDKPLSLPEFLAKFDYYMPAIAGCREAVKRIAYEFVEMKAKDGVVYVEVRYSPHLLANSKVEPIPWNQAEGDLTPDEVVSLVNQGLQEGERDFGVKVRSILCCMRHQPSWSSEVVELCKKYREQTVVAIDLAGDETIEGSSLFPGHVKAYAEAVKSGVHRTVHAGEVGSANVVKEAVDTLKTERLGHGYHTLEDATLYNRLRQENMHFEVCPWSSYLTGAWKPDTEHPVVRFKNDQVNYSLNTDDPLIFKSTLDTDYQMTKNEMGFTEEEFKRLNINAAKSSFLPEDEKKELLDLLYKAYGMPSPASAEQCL
How it was run: (§1)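 Substrate (2 µmol) stirred with calf intestine ADA (1.7 units) in 0.05 M Na2HPO4, pH 7.5, 0.6 mL total. Aliquots withdrawn, diluted with buffer, and UV spectra recorded. Deamination followed as the fall in absorbance at 260 nm, expressed as percent deaminated at 24 h and 48 h.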

Human gammaherpesvirus 4 = assay: Antiviral activity against Epstein-Barr virus infected in human Akata cells by DNA hybridization assay; format: functional, organism-based; details: human gammaherpesvirus 4, Akata
How it was run: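 EBV DNA hybridization assay run in Akata cells; EC50 by DNA hybridization.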

Human betaherpesvirus 5 [3] = assay: Antiviral activity against Human cytomegalovirus Towne infected in human foreskin fibroblast cells by plaque reduction assay; format: functional, organism-based; details: Human betaherpesvirus 5, Towne
How it was run: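 HCMV Towne in human foreskin fibroblasts, plaque reduction assay; EC50 from plaque counts; cytotoxicity scored visually in uninfected HFF used for the plaque assays.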

[4] = biological target: T1, Adenosine deaminase (Bos taurus); assay: Activity of calf intestine adenosine deaminase assessed as deamination after 48 hrs; design: concentration or dose not given beside the values; how it was run: as §1
Human betaherpesvirus 5 [5] = assay: Antiviral activity against Human cytomegalovirus AD169 infected in human foreskin fibroblast cells assessed as inhibition of virus-induced cytopathic effect; format: functional, organism-based; details: Human betaherpesvirus 5, AD169, Fibroblast
How it was run: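 HCMV strain AD169 grown in human foreskin fibroblasts; cytopathic effect (CPE) inhibition assay gives EC50; cytotoxicity taken by neutral red uptake.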

HFF [6] = assay: (§2) Cytotoxicity against HFF cells by neutral red uptake assay; format: cell-based; details: human, hff
How it was run: (§3)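 Uninfected HFF cells, run alongside the HCMV cytopathic effect inhibition assay. Cytotoxicity read by neutral red uptake.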

Murid betaherpesvirus 1 = assay: Antiviral activity against Murine cytomegalovirus infected in mouse embryonic fibroblast cells by plaque reduction assay; format: functional, organism-based; details: Murid betaherpesvirus 1, Fibroblast
How it was run: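 MCMV plaque reduction assay in mouse embryonic fibroblast (MEF) cells; EC50 from plaque counts.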

Human betaherpesvirus 5 [7] = assay: Antiviral activity against cyclopropavir-resistant Human cytomegalovirus isolate 2696r with phosphotransferase UL97 mutation by plaque reduction assay; format: functional, organism-based; details: Human betaherpesvirus 5, isolate 2696r
How it was run: (§4)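 Plaque reduction in HFF cells with UL97-mutant HCMV raised from Towne: E8 (two point mutations in UL97, selected by growth in synadenol) and 2696r (truncated UL97, selected in cyclopropavir). Four drug concentrations tested in duplicate; EC50 from plaque counts.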

Human betaherpesvirus 5 [8] = assay: Antiviral activity against Human cytomegalovirus E8 with phosphotransferase UL97 two point mutation by plaque reduction assay; format: functional, organism-based; details: Human betaherpesvirus 5, E8; how it was run: as §4
[9] = as §2; format: cell-based; details: human, HFF cells; how it was run: as §3
[10] = (§5) Cytotoxicity against HFF cells by plaque reduction assay; format: cell-based; details: human, HFF cells
How it was run: (§6)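 Cytotoxicity scored visually in uninfected HFF cells run alongside the HCMV plaque reduction assays.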

HFF [11] = assay: as §5; format: cell-based; details: human, hff; how it was run: as §6
Human alphaherpesvirus 1 [12] = assay: Antiviral activity against HSV1 infected in human foreskin fibroblast cells; format: functional, organism-based
[13] = Cytotoxicity against african green monkey BSC1 cells; format: cell-based; details: chlorocebus aethiops, bsc-1
Human alphaherpesvirus 3 = assay: Antiviral activity against Varicella zoster virus infected in human foreskin fibroblast cells; format: functional, organism-based; details: Human alphaherpesvirus 3, Fibroblast
Human alphaherpesvirus 2 = assay: Antiviral activity against HSV2 infected in human foreskin fibroblast cells; format: functional, organism-based
Human alphaherpesvirus 1 [14] = assay: Antiviral activity against HSV1 infected in african green monkey BSC1 cells by ELISA; format: functional, organism-based; details: Human alphaherpesvirus 1, BSC-1
MEF = assay: Cytotoxicity against MEF cells; format: cell-based; details: mouse

Structure (SMILES)	Activity (Hepatitis C virus)	Activity (Hepatitis B virus)	CC50 ([1]; akata) [µM]	Activity [2] [%]	EC50 (Human gammaherpesvirus 4) [µM]	EC50 (Human betaherpesvirus 5 [3]) [µM]	Activity [4] [%]	EC50 (Human betaherpesvirus 5 [5]) [µM]	CC50 (HFF [6]) [µM]	also measured
Nc1ncnc2c1ncn2/C=C1\C[C@H]1[C@@H](O)CO	inactive	inactive	73	100	17	> 100	100	> 60	264	
Nc1nc2c(ncn2/C=C2/C[C@H]2[C@H](O)CO)c(=O)[nH]1	inactive	inactive	62.6		> 20	> 100		> 300		
Nc1nc2c(ncn2/C=C2/C[C@@H]2[C@H](O)CO)c(=O)[nH]1	inactive	inactive	54		43	> 100		> 300		
Nc1nc2c(ncn2COC(CO)CO)c(=O)[nH]1 [GANCICLOVIR]	inactive	inactive				1.2		0.04		EC50 (Murid betaherpesvirus 1): 5.5 µM; EC50 (Human betaherpesvirus 5 [7]): 42 µM; EC50 (Human betaherpesvirus 5 [8]): 22 µM
Nc1nc2c(ncn2/C=C2\C[C@H]2[C@@H](O)CO)c(=O)[nH]1	inactive	inactive	75		40	> 100		> 60	298	
Nc1nc2c(ncn2/C=C2/CC2(CO)CO)c(=O)[nH]1 [FILOCICLOVIR]	inactive	inactive			0.22	0.46		0.49		EC50 (Human betaherpesvirus 5 [7]): 28 µM; EC50 (Human betaherpesvirus 5 [8]): 8 µM; CC50 [9]: > 100 µM; CC50 [10]: > 100 µM
Nc1ncnc2c1ncn2/C=C1\C[C@H]1[C@H](O)CO	inactive	inactive	72.7	65	9.8	> 100	85	> 60	194	
Nc1ncnc2c1ncn2/C=C1/C[C@H]1[C@@H](O)CO	inactive	inactive	61.5	0	52.6	> 100	0	> 60		
Nc1nc2c(ncn2/C=C2\C[C@@H]2[C@@H](O)CO)c(=O)[nH]1	inactive	inactive	61		18	> 100		> 300		
Nc1ncnc2c1ncn2/C=C1\C[C@@H]1[C@H](O)CO	inactive	inactive	57	85	> 20	> 100	100	> 60		CC50 (HFF [11]): > 100 µM
Nc1nc2c(ncn2/C=C2/C[C@H]2[C@@H](O)CO)c(=O)[nH]1	inactive	inactive	78		8	6.8		7.5	299	Activity (Human alphaherpesvirus 1 [12]): inactive; EC50 (Murid betaherpesvirus 1): 11.3 µM; EC50 (Human betaherpesvirus 5 [7]): > 100 µM; CC50 [13]: > 100 µM; EC50 (Human alphaherpesvirus 3): 47 µM; EC50 (Human betaherpesvirus 5 [8]): 72 µM; Activity (Human alphaherpesvirus 2): inactive; EC50 (Human alphaherpesvirus 1 [14]): 50 µM; Activity (MEF): Not Active; CC50 (HFF [11]): > 100 µM
Nc1nc(O)c2ncn(COC(CO)CO)c2n1 [GANCICLOVIR]										CC50 [9]: > 100 µM; CC50 [10]: > 100 µM
Nc1nc2c(ncn2COCCO)c(=O)[nH]1 [ACYCLOVIR]	inactive	inactive			3.3					CC50 ([1]; Akata cells): > 100 µM
Nc1ncnc2c1ncn2/C=C1/C[C@@H]1[C@@H](O)CO	inactive	inactive	55	65	43	> 100	80	> 60	> 300	
Nc1ncnc2c1ncn2/C=C1\C[C@@H]1[C@@H](O)CO	inactive	inactive	50.6	100	50.4	> 100	100	> 300		
Nc1ncnc2c1ncn2/C=C1/C[C@@H]1[C@H](O)CO	inactive	inactive	50.5	45	> 20	> 100	80	300		
Nc1nc2c(ncn2/C=C2\C[C@H]2[C@H](O)CO)c(=O)[nH]1	inactive	inactive	86.6		58.7	> 100		> 300		CC50 (HFF [11]): > 300 µM
Nc1nc2c(ncn2/C=C2/C[C@@H]2[C@@H](O)CO)c(=O)[nH]1	inactive	inactive	56		> 20	> 100		> 300		
Nc1ncnc2c1ncn2/C=C1/C[C@H]1[C@H](O)CO	inactive	inactive	93.5	0	60	> 100	0	> 60	206	
Nc1nc2c(ncn2/C=C2\C[C@@H]2[C@H](O)CO)c(=O)[nH]1	inactive	inactive	67		> 20	> 100		> 60	> 300	
